Experiment [1] relates to Thoracic aorta. The experiment in a line: Potentiation of Angeli's salt induced- vasodilatory activity in Sprague-Dawley rat thoracic aorta at 1 mM. The experiment is classed as functional, tissue-based. The procedure, abridged:
(§1)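 Male Sprague-Dawley rat (200-250 g) thoracic aorta rings, 2-4 mm, in Krebs-Henseleit buffer at 37°C, pH 7.45, 2 g basal tension, 1 hr equilibration, 70 mM KCl viability check. Pretreated with L-NAME (100 μM) and indomethacin (5 μM), then preconstricted with phenylephrine (100 nM). Donors added cumulatively; relaxation is delta tension as percent of maximal PE constriction. Sigmoidal fits by non-linear regression give EC50.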

The subject of experiment [2] is Thoracic aorta. In words: Potentiation of 1-Nitrosocyclohexyl trifluoroacetate induced- vasodilatory activity in Sprague-Dawley rat thoracic aorta at 1 mM. It counts as functional, tissue-based. In short, it runs like this:
as §1

The test system of experiment [3] is Thoracic aorta. In words: Potentiation of 1-Nitrosocyclohexyl acetate induced- vasodilatory activity in Sprague-Dawley rat thoracic aorta at 1 mM. The experiment is classed as functional, tissue-based. The procedure, abridged:
as §1

For experiment [4], the system named is Thoracic aorta. The experiment in a line: Potentiation of MahmaNonoate induced- vasodilatory activity in Sprague-Dawley rat thoracic aorta at 1 mM. It counts as functional, tissue-based. In short, it runs like this: as §1
The test system of experiment [5] is Thoracic aorta. In words: Vasodilatory activity in Sprague-Dawley rat thoracic aorta assessed as relaxation of phenylephrine-induced vasoconstriction at 0.01 nM to 100 uM. It counts as functional, tissue-based. The procedure, abridged: as §1
Experiment [6] deals with Thoracic aorta. The experiment in a line: Vasodilatory activity in Sprague-Dawley rat thoracic aorta assessed as relaxation of phenylephrine-induced vasoconstriction compound treated 5 mins after 1 uM soluble guanylate cyclase inhibitor ODQ treatment. The experiment is classed as functional, tissue-based. The procedure, abridged: as §1
Experiment [7] deals with Thoracic aorta. In words: Vasodilatory activity in Sprague-Dawley rat thoracic aorta assessed as relaxation of phenylephrine-induced vasoconstriction compound treated 5 mins after 200 uM NO-scavenger C-PTIO treatment. The experiment is classed as functional, tissue-based. The procedure, abridged: as §1
Experiment [8] relates to Thoracic aorta. The experiment in a line: Inhibition of Angeli's salt induced- vasodilatory activity in Sprague-Dawley rat thoracic aorta at 0.1 to 1 mM. The experiment is classed as functional, tissue-based. In short, it runs like this: as §1
For experiment [9], the system named is Thoracic aorta. In words: Inhibition of 1-Nitrosocyclohexyl trifluoroacetate induced- vasodilatory activity in Sprague-Dawley rat thoracic aorta at 0.1 to 1 mM. It counts as functional, tissue-based. In short, it runs like this: as §1
The test system of experiment [10] is Thoracic aorta. The experiment in a line: Inhibition of 1-Nitrosocyclohexyl acetate induced- vasodilatory activity in Sprague-Dawley rat thoracic aorta at 0.1 to 1 mM. The experiment is classed as functional, tissue-based. The procedure, abridged:
as §1

Experiment [11] deals with Thoracic aorta. The experiment in a line: Vasodilatory activity in Sprague-Dawley rat thoracic aorta assessed as relaxation of phenylephrine-induced vasoconstriction at 0.01 nM to 1 uM in presence of 21% oxygen. It counts as functional, tissue-based. In short, it runs like this: as §1
For experiment [12], the system named is Thoracic aorta. The experiment in a line: Vasodilatory activity in Sprague-Dawley rat thoracic aorta assessed as relaxation of phenylephrine-induced vasoconstriction at 0.01 nM to 1 uM in presence of 1% oxygen. It counts as functional, tissue-based. In short, it runs like this: as §1
For experiment [13], the system named is Thoracic aorta. The experiment in a line: Vasodilatory activity in Sprague-Dawley rat thoracic aorta assessed as relaxation of phenylephrine-induced vasoconstriction at 0.01 nM to 1 uM in presence 100 U/ml SOD at 21% oxygen. It counts as functional, tissue-based. The procedure, abridged:
as §1

Experiment [14] is filed under the species Rattus norvegicus. The experiment in a line: Vasodilatory activity in rat aorta assessed as relaxation of phenylephrine-induced vasoconstriction.
For experiment [15], the species on record is Rattus norvegicus. In words: Vasodilatory activity in rat thoracic aorta assessed as relaxation of phenylephrine-induced vasoconstriction.
Experiment [16] is filed under the species Rattus norvegicus. In words: Ratio of compound EC50 to Angeli's salt EC50 for vasodilatory activity in rat aorta.
For experiment [17], the species on record is Rattus norvegicus. The experiment in a line: Ratio of compound EC50 to Angeli's salt EC50 for vasodilatory activity in rat thoracic aorta.

This is an account of results in ChEMBL document CHEMBL1681634, “Acyloxy nitroso compounds as nitroxyl (HNO) donors: kinetics, reactions with thiols, and vasodilation properties” (J Med Chem, 2011).

Where a name gives a salt, the structure may show the parent alone. The source made the active and inactive calls. No cut-off for these calls is given here.

In the case of `CC(=O)N[C@@H](CS)C(=O)O`, the outcome with Thoracic aorta [1] and in the experiment with Thoracic aorta [2] was Active. In addition, the outcome with Thoracic aorta [3] and in the experiment with Thoracic aorta [4] was inactive.
On to `CNCCCCCCN(C)N(O)N=O`, for which, in the experiment on Thoracic aorta [5], the Activity result was “Dose-dependent effect”. Further, the outcome with Thoracic aorta [6], in the experiment with Thoracic aorta [7], in the experiment on Thoracic aorta [3] and with Thoracic aorta [4] was inactive.
Turning to `N[C@@H](CCC(=O)N[C@@H](CS)C(=O)NCC(=O)O)C(=O)O`, the inhibition entry in the experiment with Thoracic aorta [8] and in the experiment on Thoracic aorta [9] was “Active” throughout. Besides, the inhibition entry in the experiment on Thoracic aorta [10] was “inactive”.
As for `CC(=O)OC1(N=O)CCCCC1` [1-NITROSOCYCLOHEXYL ACETATE], in the experiment with Thoracic aorta [5], the Activity result is “Dose-dependent effect”. For the same compound, the result in the experiment on Thoracic aorta [6], in the experiment with Thoracic aorta [7], in the experiment on Thoracic aorta [3] and in the experiment with Thoracic aorta [4] was inactive. Moreover, the result in the experiment on Thoracic aorta [11], in the experiment on Thoracic aorta [12] and in the experiment with Thoracic aorta [13] was Active. Moreover, the inhibition result with Thoracic aorta [10] is “inactive”. The EC50 in the experiment listed under Rattus norvegicus [14] and in the experiment filed under Rattus norvegicus [15] was 10000 nM each time.
`O=NC1(OC(=O)C(F)(F)F)CCCCC1` [1-NITROSOCYCLOHEXYL TRIFLUOROACETATE]: in the experiment with Thoracic aorta [5], the Activity entry is “Dose-dependent effect”. Besides, the outcome in the experiment on Thoracic aorta [6] and with Thoracic aorta [7] was inactive. In addition, the outcome in the experiment on Thoracic aorta [11], with Thoracic aorta [12], in the experiment on Thoracic aorta [13], in the experiment on Thoracic aorta [1] and in the experiment on Thoracic aorta [2] was Active. For the same compound, the inhibition result in the experiment with Thoracic aorta [8] and in the experiment on Thoracic aorta [9] was “Active” throughout. Besides, the “Ratio EC50” value in the experiment filed under Rattus norvegicus [16] and in the experiment listed under Rattus norvegicus [17] was 10 throughout. Moreover, the EC50 in the experiment filed under Rattus norvegicus [14] and in the experiment filed under Rattus norvegicus [15] was 880 nM throughout.
`[O-][N+]([O-])=NO` [ANGELI'S SALT]: the Activity entry with Thoracic aorta [5] was “Dose-dependent effect”. Moreover, the outcome in the experiment with Thoracic aorta [6], with Thoracic aorta [7] and in the experiment on Thoracic aorta [12] was inactive. For the same compound, the result in the experiment with Thoracic aorta [11], with Thoracic aorta [13], in the experiment on Thoracic aorta [1] and in the experiment with Thoracic aorta [2] was Active. For the same compound, the inhibition result in the experiment on Thoracic aorta [8] and in the experiment on Thoracic aorta [9] was “Active” throughout. Also, the EC50 in the experiment listed under Rattus norvegicus [14] and in the experiment listed under Rattus norvegicus [15] was 82 nM each time.
